One block for each molecule: values may come before it. Calls of active or inactive are those of the source. The calls are words filed in the database; no cut-off is given here. Square brackets hold non-standard residues; d marks the D form. Peptide text beside a SMILES is read from it.
Tests used:
[1] = molecular target: Melanocortin receptor 3 (Mus musculus) (UniProt P33033); experiment: Displacement of 125I-NDP-MSH from mouse MC3R expressed in HEK293 cells incubated for 1 hr by gamma counting analysis relative to Ac-His-DPhe-Arg-Trp-NH2; type: cell-based
How it was run: (§1)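 Mouse MC3R-Flag transiently transfected into HEK293 cells using FuGene6 two days before assay. Cells exposed 1 h at 37°C to 125I-NDP-MSH (100,000 cpm/well) plus competitor at 10^-12 to 10^-4 M in DMEM/0.1% BSA, then washed, lysed and gamma counted. Nonspecific binding defined with 10^-6 M NDP-MSH. Duplicates, ≥2 independent experiments.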

[2] = molecular target: Melanocyte-stimulating hormone receptor (Mus musculus) (UniProt Q01727); experiment: Displacement of 125I-NDP-MSH from mouse MC1R expressed in HEK293 cells incubated for 1 hr by gamma counting analysis relative to Ac-His-DPhe-Arg-Trp-NH2; type: cell-based
How it was run: (§2)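 Whole HEK293 cells stably expressing mouse MC1R or MC4R, grown to 90-100% confluency, incubated 1 h at 37°C in DMEM/0.1% BSA with 125I-NDP-MSH (100,000 cpm/well) and unlabeled ligand at 10^-12 to 10^-4 M. After one wash, cells lysed with NaOH/Triton X-100 and gamma counted. Nonspecific binding defined with 10^-6 M NDP-MSH.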

[3] = molecular target: Melanocortin receptor 4 (Mus musculus) (UniProt P56450); experiment: Agonist activity at mouse MC4R expressed in HEK293 cells assessed as cAMP accumulation at 100 uM incubated for 2 hrs by alphascreen assay; type: functional, cell-based
How it was run: (§3)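 cAMP response at 100 μM in stably transfected HEK293 cells (mouse MC3R-Flag, MC4R or MC5R), expressed as % of maximal NDP-MSH signal. AlphaScreen readout after 2 h room-temperature stimulation in IBMX-containing HBSS buffer, pH 7.4. Duplicate points, at least three independent experiments.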

[4] = molecular target: Melanocortin receptor 4 (Mus musculus) (UniProt P56450); experiment: Displacement of 125I-NDP-MSH from mouse MC4R expressed in HEK293 cells incubated for 1 hr by gamma counting analysis relative to Ac-His-DPhe-Arg-Trp-NH2; type: cell-based; how it was run: as §2
[5] = molecular target: Melanocortin receptor 3 (Mus musculus) (UniProt P33033); experiment: Agonist activity at mouse MC3R expressed in HEK293 cells assessed as cAMP accumulation at 100 uM incubated for 2 hrs by alphascreen assay; type: functional, cell-based; how it was run: as §3
[6] = molecular target: Melanocortin receptor 5 (Mus musculus) (UniProt P41149); experiment: Agonist activity at mouse MC5R expressed in HEK293 cells assessed as cAMP accumulation at 100 uM incubated for 2 hrs by alphascreen assay; type: functional, cell-based; how it was run: as §3
[7] = molecular target: Melanocyte-stimulating hormone receptor (Mus musculus) (UniProt Q01727); experiment: Agonist activity at mouse MC1R expressed in HEK293 cells assessed as cAMP accumulation incubated for 2 hrs by alphascreen assay relative to Ac-His-DPhe-Arg-Trp-NH2; type: functional, cell-based
How it was run: (§4)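 HEK293 cells stably expressing mouse MC1R, MC3R (Flag-tagged), MC4R or MC5R, 10,000 cells/well, stimulated with ligand at 10^-13 to 10^-4 M for 2 h at room temperature in HBSS stimulation buffer with 0.5 mM IBMX, 0.1% BSA, pH 7.4. cAMP read by AlphaScreen competition after a further 2 h with donor beads.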

[8] = molecular target: Melanocortin receptor 3 (Mus musculus) (UniProt P33033); experiment: Displacement of 125I-NDP-MSH from mouse MC3R expressed in HEK293 cells at 100 uM incubated for 1 hr by gamma counting analysis; type: cell-based; how it was run: as §1
[9] = molecular target: Melanocortin receptor 4 (Mus musculus) (UniProt P56450); experiment: Agonist activity at mouse MC4R expressed in HEK293 cells assessed as cAMP accumulation incubated for 2 hrs by alphascreen assay relative to Ac-His-DPhe-Arg-Trp-NH2; type: functional, cell-based; how it was run: as §4
[10] = molecular target: Melanocortin receptor 5 (Mus musculus) (UniProt P41149); experiment: Agonist activity at mouse MC5R expressed in HEK293 cells assessed as cAMP accumulation incubated for 2 hrs by alphascreen assay relative to Ac-His-DPhe-Arg-Trp-NH2; type: functional, cell-based; how it was run: as §4
[11] = test system: Mus musculus; experiment: Reduction in food intake in female 129/Sv x C57BL/6J mouse at 2.5 to 5 nmol, icv measured at 48 to 72 hrs post dose; type: functional, organism-based
How it was run: (§5)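 Crossover design in mice aged 8 weeks with lateral-ventricle cannulas (placement validated by PYY3-36), chow ad libitum, 12-h light/dark. Single ICV injection of 1.0, 2.5 or 5.0 nmol in 3 µL saline, or saline alone, 2 h before lights out. Food intake and body weight weighed at 0, 2, 4, 6, 8, 24, 48, 72 h. One-way ANOVA with Bonferroni test versus saline.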

[12] = test system: Mus musculus; experiment: Toxicity in male 129/Sv x C57BL/6J mouse assessed as drug tolerability at 2.5 and 5 nmol, icv measured at 2 to 72 hrs post dose; type: organism-based; conditions: in vivo
[13] = test system: Mus musculus; experiment: Reduction in food intake in female 129/Sv x C57BL/6J mouse at 2.5 to 5 nmol, icv measured at 2 to 8 hrs post dose; type: functional, organism-based; how it was run: as §5
[14] = test system: Mus musculus; experiment: Reduction in food intake in male 129/Sv x C57BL/6J mouse at 2.5 to 5 nmol, icv measured at 24 to 72 hrs post dose; type: functional, organism-based; how it was run: as §5
[15] = test system: Mus musculus; experiment: Reduction in food intake in female 129/Sv x C57BL/6J mouse at 2.5 to 5 nmol, icv measured at 24 hrs post dose; type: functional, organism-based; how it was run: as §5
[16] = test system: Mus musculus; experiment: Reduction in food intake in male 129/Sv x C57BL/6J mouse at 2.5 to 5 nmol, icv measured at 2 to 5 hrs post dose; type: functional, organism-based
[17] = test system: Mus musculus; experiment: Reduction in food intake in icv dosed male 129/Sv x C57BL/6J mouse measured at 2 to 72 hrs post dose; type: functional, organism-based; how it was run: as §5
[18] = test system: Mus musculus; experiment: Effect on body weight in male 129/Sv x C57BL/6J mouse at 2.5 to 5 nmol, icv measured at 2 to 72 hrs post dose; type: ADME, organism-based; conditions: in vivo, icv_or_intrathecal; how it was run: as §5
[19] = test system: Mus musculus; experiment: Effect on body weight in female 129/Sv x C57BL/6J mouse at 2.5 to 5 nmol, icv measured at 2 to 72 hrs post dose; type: ADME, organism-based; conditions: in vivo, icv_or_intrathecal; how it was run: as §5

Melanocortin receptor 3 (Mus musculus), sequence (P33033 whole entry): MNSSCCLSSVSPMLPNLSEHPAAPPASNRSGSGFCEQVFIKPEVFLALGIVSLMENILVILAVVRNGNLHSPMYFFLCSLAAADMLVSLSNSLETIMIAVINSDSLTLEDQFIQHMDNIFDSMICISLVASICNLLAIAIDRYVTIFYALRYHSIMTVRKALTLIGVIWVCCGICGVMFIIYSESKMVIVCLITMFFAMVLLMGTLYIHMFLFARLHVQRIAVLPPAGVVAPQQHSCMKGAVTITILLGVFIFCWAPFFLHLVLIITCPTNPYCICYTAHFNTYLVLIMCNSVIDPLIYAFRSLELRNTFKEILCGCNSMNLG
Melanocortin receptor 4 (Mus musculus), sequence (P56450 whole entry): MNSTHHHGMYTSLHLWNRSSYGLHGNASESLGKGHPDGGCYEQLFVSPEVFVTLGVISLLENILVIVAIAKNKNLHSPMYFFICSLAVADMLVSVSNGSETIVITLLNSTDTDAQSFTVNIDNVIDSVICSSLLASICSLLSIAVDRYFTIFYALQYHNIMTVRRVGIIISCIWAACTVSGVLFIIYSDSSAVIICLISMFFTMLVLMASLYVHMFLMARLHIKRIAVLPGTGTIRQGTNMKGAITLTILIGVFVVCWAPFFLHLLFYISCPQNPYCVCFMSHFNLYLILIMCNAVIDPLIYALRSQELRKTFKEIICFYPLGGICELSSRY
Melanocortin receptor 5 (Mus musculus), sequence (P41149 whole entry): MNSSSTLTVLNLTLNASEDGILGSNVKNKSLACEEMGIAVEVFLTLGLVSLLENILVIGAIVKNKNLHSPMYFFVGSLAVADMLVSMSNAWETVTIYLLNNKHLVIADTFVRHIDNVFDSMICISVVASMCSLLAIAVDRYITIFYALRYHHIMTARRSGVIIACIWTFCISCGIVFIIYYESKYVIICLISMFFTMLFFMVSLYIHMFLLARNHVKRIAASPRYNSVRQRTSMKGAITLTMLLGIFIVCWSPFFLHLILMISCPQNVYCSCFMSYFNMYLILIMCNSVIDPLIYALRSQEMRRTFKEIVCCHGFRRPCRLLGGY
Melanocyte-stimulating hormone receptor (Mus musculus), sequence (Q01727 whole entry, looked up): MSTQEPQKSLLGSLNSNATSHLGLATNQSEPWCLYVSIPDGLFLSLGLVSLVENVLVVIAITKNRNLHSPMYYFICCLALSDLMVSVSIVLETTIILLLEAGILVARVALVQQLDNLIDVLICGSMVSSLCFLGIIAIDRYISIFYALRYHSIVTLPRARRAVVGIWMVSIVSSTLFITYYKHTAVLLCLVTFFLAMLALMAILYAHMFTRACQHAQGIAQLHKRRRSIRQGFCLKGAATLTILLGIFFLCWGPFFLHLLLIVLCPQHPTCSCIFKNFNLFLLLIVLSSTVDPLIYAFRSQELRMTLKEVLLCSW

SMILES: CC(=O)N[C@@H](Cc1cnc[nH]1)C(=O)N[C@H](Cc1ccc2ccccc2c1)C(=O)N[C@@H](CCCNC(=N)N)C(=O)N[C@@H](Cc1c[nH]c2ccccc12)C(=O)NCCCOCCOCCOCCCNC(=O)COCC(=O)N[C@@H](Cc1cnc[nH]1)C(=O)N[C@H](Cc1ccc2ccccc2c1)C(=O)N[C@@H](CCCNC(=N)N)C(=O)N[C@@H](Cc1c[nH]c2ccccc12)C(N)=O
Ratio IC50 [1]: 4
Activity [3]: 85%
Ratio IC50 [4]: 2
Activity [5]: 80%

SMILES: CC(=O)N[C@@H](Cc1c[nH]cn1)C(=O)N[C@H](Cc1ccc2ccccc2c1)C(=O)N[C@@H](CCCN=C(N)N)C(=O)N[C@@H](Cc1c[nH]c2ccccc12)C(N)=O
Activity [6]: 75%
Activity [5]: 45%

SMILES: CC(=O)N[C@H](Cc1cnc[nH]1)C(=O)N[C@H](Cc1ccccc1)C(=O)N[C@@H](CCCNC(=N)N)C(=O)N[C@H](Cc1c[nH]c2ccccc12)C(=O)N1CCC[C@@H]1C(=O)NCC(=O)N1CCC[C@@H]1C(=O)NCC(=O)N1CCC[C@@H]1C(=O)NCC(=O)N1CCC[C@@H]1C(=O)NCC(=O)N1CCC[C@@H]1C(=O)NCC(=O)N1CCC[C@H]1C(=O)NCC(=O)N[C@@H](Cc1cnc[nH]1)C(=O)N[C@H](Cc1ccccc1)C(=O)N[C@@H](CCCNC(=N)N)C(=O)N[C@@H](Cc1c[nH]c2ccccc12)C(N)=O
Ratio EC50 [7]: 3

SMILES: CC(=O)N[C@@H](Cc1cnc[nH]1)C(=O)N[C@H](Cc1ccccc1)C(=O)N[C@@H](CCCNC(=N)N)C(=O)N[C@@H](Cc1c[nH]c2ccccc12)C(N)=O
inhibition [8]: 60%

SMILES: CC(=O)N[C@H](Cc1cnc[nH]1)C(=O)N[C@H](Cc1ccccc1)C(=O)N[C@@H](CCCNC(=N)N)C(=O)N[C@H](Cc1c[nH]c2ccccc12)C(=O)N1CCC[C@@H]1C(=O)NCC(=O)N1CCC[C@@H]1C(=O)NCC(=O)N1CCC[C@@H]1C(=O)NCC(=O)N1CCC[C@@H]1C(=O)NCC(=O)N1CCC[C@@H]1C(=O)NCC(=O)N1CCC[C@H]1C(=O)NCC(N)=O
Ratio EC50 [7]: 2
inhibition [8]: 85%
Ratio EC50 [9]: 0.2

SMILES: N=C(N)NCCC[C@H](NC(=O)[C@@H](Cc1ccccc1)NC(=O)[C@H](Cc1cnc[nH]1)NC(=O)CNC(=O)[C@@H]1CCCN1C(=O)CNC(=O)[C@@H]1CCCN1C(=O)CNC(=O)[C@@H]1CCCN1C(=O)CNC(=O)[C@@H]1CCCN1C(=O)CNC(=O)[C@@H]1CCCN1C(=O)CNC(=O)[C@@H]1CCCN1)C(=O)N[C@@H](Cc1c[nH]c2ccccc12)C(N)=O (H-PGPGPGPGPGPGH[dF]RW-NH2)
Ratio EC50 [7]: 0.9
Ratio EC50 [10]: 2

SMILES: CC(=O)N[C@@H](Cc1cnc[nH]1)C(=O)N[C@H](Cc1ccccc1)C(=O)N[C@@H](CCCNC(=N)N)C(=O)N[C@@H](Cc1c[nH]c2ccccc12)C(=O)NCCCOCCOCCOCCCNC(=O)COCC(=O)N[C@@H](Cc1cnc[nH]1)C(=O)N[C@H](Cc1ccccc1)C(=O)N[C@@H](CCCNC(=N)N)C(=O)N[C@@H](Cc1c[nH]c2ccccc12)C(N)=O
Activity [11]: inactive
Activity [12]: Non-toxic
Activity [13]: inactive
Activity [14]: inactive
Activity [15]: Active
Activity [16]: Active
Activity [17]: Dose-dependent effect
Activity [18]: Non-toxic
Activity [19]: Non-toxic

More lines, now with the values ahead:

Ratio IC50 [1]: 1
Ratio IC50 [2]: 1
Activity [3]: 40%
SMILES: N=C(N)NCCC[C@H](NC(=O)[C@@H](Cc1ccc2ccccc2c1)NC(=O)[C@H](Cc1cnc[nH]1)NC(=O)COCC(=O)NCCCOCCOCCOCCCN)C(=O)N[C@@H](Cc1c[nH]c2ccccc12)C(N)=O

Ratio IC50 [2]: 2
Activity [3]: 20%
Activity [5]: 40%
SMILES: CC(=O)N[C@@H](Cc1cnc[nH]1)C(=O)N[C@H](Cc1ccc2ccccc2c1)C(=O)N[C@@H](CCCNC(=N)N)C(=O)N[C@@H](Cc1c[nH]c2ccccc12)C(=O)NCCCOCCOCCOCCCNC(=O)COCC(N)=O

Ratio EC50 [7]: 0.6
inhibition [8]: 78%
Ratio EC50 [9]: 0.7
Ratio EC50 [10]: 2
SMILES: N=C(N)NCCC[C@H](NC(=O)[C@@H](Cc1ccccc1)NC(=O)[C@H](Cc1cnc[nH]1)NC(=O)COCC(=O)NCCCOCCOCCOCCCN)C(=O)N[C@@H](Cc1c[nH]c2ccccc12)C(N)=O

Ratio IC50 [1]: 6
Ratio IC50 [2]: 2
SMILES: CC(=O)N[C@@H](Cc1cnc[nH]1)C(=O)N[C@H](Cc1ccccc1)C(=O)N[C@@H](CCCNC(=N)N)C(=O)N[C@@H](Cc1c[nH]c2ccccc12)C(=O)NCCCOCCOCCOCCCNC(=O)COCC(N)=O
